Measured values: ChEMBL document CHEMBL5058577, “EUbOPEN Chemogenomics Library 2 (Multiplex)” (2022)

System: Fibroblast
Experiment: Multiplex assay against human fibroblast
Format: toxicity, cell-based
How it was run: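 Hoechst33342, BioTracker Green Microtubule Cytoskeleton Dye, MitoTracker Red and Annexin V Alexa Fluor 680 were added to live cells at seeding, and imaging on a CQ1 microscope at 37°C and 5% CO2 followed compound addition. Gating by CellPathfinder machine learning separated cells into Hoechst high-intensity objects or normal cells, then normal cells into healthy, pyknosed or fragmented nuclei, then pyknosed cells into mitotic or apoptotic. Per cents of healthy-nucleus cells are reported for the tubulin, mitochondrial-mass and membrane-permeability phenotypes.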

[1] = 12 h, 1 µM, compound concentration 1 uM, replicate 1
[2] = 12 h, 1 µM, compound concentration 1 uM, replicate 2
[3] = 12 h, 10 µM, compound concentration 10 uM, replicate 1
[4] = 12 h, 10 µM, compound concentration 10 uM, replicate 2
[5] = 24 h, 1 µM, compound concentration 1 uM, replicate 1
[6] = 24 h, 1 µM, compound concentration 1 uM, replicate 2
[7] = 24 h, 10 µM, compound concentration 10 uM, replicate 1
[8] = 24 h, 10 µM, compound concentration 10 uM, replicate 2
[9] = 48 h, 1 µM, compound concentration 1 uM, replicate 1
[10] = 48 h, 1 µM, compound concentration 1 uM, replicate 2
[11] = 48 h, 10 µM, compound concentration 10 uM, replicate 1
[12] = 48 h, 10 µM, compound concentration 10 uM, replicate 2

Cc1cnc(-c2cc(N3CCN(C(=O)CCS(C)(=O)=O)CC3)ncc2Cl)c(C)c1
Population Apoptotic (%) [1]: 36%
Population Fragmented Nuclei (%) [1]: 9%
Population Healthy Nuclei (%) [1]: 71%
Population Hoechst High Intensity Objects (%) [1]: 1%
Population Membrane Permeable-Phenotype (%) [1]: 0%
Population Mitochondria Different-Phenotype (%) [1]: 7%
Population Mitotic Cells (%) [1]: 63%
Population Normal (%) [1]: 98%
Population Pyknosed Nuclei (%) [1]: 19%
Population Tubulin-Different-Phenotype (%) [1]: 20%
Total Cell Count [1]: 99
Population Apoptotic (%) [2]: 31%
Population Fragmented Nuclei (%) [2]: 22%
Population Healthy Nuclei (%) [2]: 36%
Population Hoechst High Intensity Objects (%) [2]: 9%
Population Membrane Permeable-Phenotype (%) [2]: 7%
Population Mitochondria Different-Phenotype (%) [2]: 10%
Population Mitotic Cells (%) [2]: 68%
Population Normal (%) [2]: 90%
Population Pyknosed Nuclei (%) [2]: 41%
Population Tubulin-Different-Phenotype (%) [2]: 50%
Total Cell Count [2]: 85
Population Apoptotic (%) [3]: 40%
Population Fragmented Nuclei (%) [3]: 13%
Population Healthy Nuclei (%) [3]: 71%
Population Hoechst High Intensity Objects (%) [3]: 4%
Population Membrane Permeable-Phenotype (%) [3]: 1%
Population Mitochondria Different-Phenotype (%) [3]: 2%
Population Mitotic Cells (%) [3]: 60%
Population Normal (%) [3]: 95%
Population Pyknosed Nuclei (%) [3]: 14%
Population Tubulin-Different-Phenotype (%) [3]: 24%
Total Cell Count [3]: 142
Population Apoptotic (%) [4]: 26%
Population Fragmented Nuclei (%) [4]: 21%
Population Healthy Nuclei (%) [4]: 63%
Population Hoechst High Intensity Objects (%) [4]: 1%
Population Mitotic Cells (%) [4]: 73%
Population Normal (%) [4]: 98%
Population Pyknosed Nuclei (%) [4]: 15%
Population Tubulin-Different-Phenotype (%) [4]: 37%
Total Cell Count [4]: 121
Population Apoptotic (%) [5]: 54%
Population Fragmented Nuclei (%) [5]: 10%
Population Healthy Nuclei (%) [5]: 76%
Population Hoechst High Intensity Objects (%) [5]: 6%
Population Membrane Permeable-Phenotype (%) [5]: 2%
Population Mitochondria Different-Phenotype (%) [5]: 4%
Population Mitotic Cells (%) [5]: 45%
Population Normal (%) [5]: 93%
Population Pyknosed Nuclei (%) [5]: 12%
Population Tubulin-Different-Phenotype (%) [5]: 30%
Total Cell Count [5]: 97
Population Apoptotic (%) [6]: 47%
Population Fragmented Nuclei (%) [6]: 35%
Population Healthy Nuclei (%) [6]: 38%
Population Hoechst High Intensity Objects (%) [6]: 10%
Population Membrane Permeable-Phenotype (%) [6]: 3%
Population Mitochondria Different-Phenotype (%) [6]: 0%
Population Mitotic Cells (%) [6]: 52%
Population Normal (%) [6]: 89%
Population Pyknosed Nuclei (%) [6]: 25%
Population Tubulin-Different-Phenotype (%) [6]: 61%
Total Cell Count [6]: 91
Population Apoptotic (%) [7]: 46%
Population Fragmented Nuclei (%) [7]: 10%
Population Healthy Nuclei (%) [7]: 79%
Population Hoechst High Intensity Objects (%) [7]: 0%
Population Membrane Permeable-Phenotype (%) [7]: 2%
Population Mitochondria Different-Phenotype (%) [7]: 6%
Population Mitotic Cells (%) [7]: 53%
Population Normal (%) [7]: 99%
Population Pyknosed Nuclei (%) [7]: 9%
Population Tubulin-Different-Phenotype (%) [7]: 28%
Total Cell Count [7]: 135
Population Apoptotic (%) [8]: 42%
Population Fragmented Nuclei (%) [8]: 19%
Population Healthy Nuclei (%) [8]: 67%
Population Hoechst High Intensity Objects (%) [8]: 4%
Population Mitochondria Different-Phenotype (%) [8]: 9%
Population Mitotic Cells (%) [8]: 57%
Population Normal (%) [8]: 95%
Population Pyknosed Nuclei (%) [8]: 12%
Population Tubulin-Different-Phenotype (%) [8]: 38%
Total Cell Count [8]: 116
Population Apoptotic (%) [9]: 69%
Population Fragmented Nuclei (%) [9]: 19%
Population Healthy Nuclei (%) [9]: 58%
Population Hoechst High Intensity Objects (%) [9]: 2%
Population Membrane Permeable-Phenotype (%) [9]: 0%
Population Mitochondria Different-Phenotype (%) [9]: 1%
Population Mitotic Cells (%) [9]: 30%
Population Normal (%) [9]: 97%
Population Pyknosed Nuclei (%) [9]: 21%
Population Tubulin-Different-Phenotype (%) [9]: 33%
Total Cell Count [9]: 109
Population Apoptotic (%) [10]: 36%
Population Fragmented Nuclei (%) [10]: 40%
Population Healthy Nuclei (%) [10]: 47%
Population Hoechst High Intensity Objects (%) [10]: 5%
Population Membrane Permeable-Phenotype (%) [10]: 12%
Population Mitochondria Different-Phenotype (%) [10]: 9%
Population Mitotic Cells (%) [10]: 63%
Population Normal (%) [10]: 94%
Population Pyknosed Nuclei (%) [10]: 12%
Population Tubulin-Different-Phenotype (%) [10]: 70%
Total Cell Count [10]: 92
Population Apoptotic (%) [11]: 50%
Population Fragmented Nuclei (%) [11]: 21%
Population Healthy Nuclei (%) [11]: 69%
Population Hoechst High Intensity Objects (%) [11]: 2%
Population Membrane Permeable-Phenotype (%) [11]: 0%
Population Mitochondria Different-Phenotype (%) [11]: 7%
Population Mitotic Cells (%) [11]: 50%
Population Normal (%) [11]: 97%
Population Pyknosed Nuclei (%) [11]: 8%
Population Tubulin-Different-Phenotype (%) [11]: 33%
Total Cell Count [11]: 141
Population Apoptotic (%) [12]: 75%
Population Fragmented Nuclei (%) [12]: 29%
Population Healthy Nuclei (%) [12]: 61%
Population Hoechst High Intensity Objects (%) [12]: 3%
Population Membrane Permeable-Phenotype (%) [12]: 2%
Population Mitochondria Different-Phenotype (%) [12]: 5%
Population Mitotic Cells (%) [12]: 25%
Population Normal (%) [12]: 96%
Population Pyknosed Nuclei (%) [12]: 9%
Total Cell Count [12]: 131
